{"source": "PubChem BioAssay", "note": "Values without a mark were called inactive. Calls of active or inactive are those of the source.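 How the source made its calls, unless noted: active means a full or partial loss of lipid-probe fluorescence in the fish gall bladder, intestine or both, judged by eye; inactive means no fluorescence loss, or compound toxic to the fish.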", "data": [{"molecular_target": "Alpha-2C adrenergic receptor (Homo sapiens) (UniProt P18825)", "sequence (P18825 whole entry, looked up)": "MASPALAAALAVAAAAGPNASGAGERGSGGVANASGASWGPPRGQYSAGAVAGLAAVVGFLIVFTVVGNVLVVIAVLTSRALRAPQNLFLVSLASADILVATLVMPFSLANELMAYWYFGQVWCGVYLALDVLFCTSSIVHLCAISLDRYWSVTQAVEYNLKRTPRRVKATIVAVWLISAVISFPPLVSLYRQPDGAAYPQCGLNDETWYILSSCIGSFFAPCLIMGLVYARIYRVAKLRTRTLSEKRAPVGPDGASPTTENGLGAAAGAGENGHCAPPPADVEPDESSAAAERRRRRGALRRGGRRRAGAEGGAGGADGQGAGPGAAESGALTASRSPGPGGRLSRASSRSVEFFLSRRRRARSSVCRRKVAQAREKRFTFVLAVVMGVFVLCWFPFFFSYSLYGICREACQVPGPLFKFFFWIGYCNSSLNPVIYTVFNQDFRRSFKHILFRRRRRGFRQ", "assay": "modulators of alpha2C/GIRK thallium flux, primary screen, cell-based, HEK293 alpha2C/GIRK1/2 (AID 624;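 active means fluorescence slope after compound addition differing from the mean of all screened samples at 99.7% confidence, in either direction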;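 further: slope of fluorescence ratio to pre-addition baseline per second over 15 to 24 s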)", "conditions": "thallium flux BTC fluorescence, at 10 µM, actives lie on both sides", "values": [{"smiles": "CC1(C)Cc2c(sc3nc(SCC#N)n(C4CCCCC4)c(=O)c23)CO1", "slope": 0.0054}, {"smiles": "CN1CCN(C(=O)CSc2nc(-c3cccs3)ccc2C#N)CC1", "slope": 0.00609}, {"smiles": "O/N=C1\\CCc2cc(Cl)ccc21", "slope": 0.0047}, {"smiles": "CC(C)CC(C(=O)O)C(C)CC(=O)Nc1ccn(-c2ccccc2)n1", "note": "(stereo not drawn)", "slope": 0.0075}, {"smiles": "CCCOc1ccc(N2C(=O)CC(N(CCC)C(=O)CCC(=O)O)C2=O)cc1", "note": "(stereo not drawn)", "slope": 0.00456}, {"smiles": "CCCCC(C(=O)O)C(C)CC(=O)Nc1cccc(C(=O)O)c1", "note": "(stereo not drawn)", "slope": 0.00384}, {"smiles": "CC(C)C1Cc2c(C#N)c(N)n(C)c(=S)c2CO1", "note": "(stereo not drawn)", "slope": 0.00431}, {"smiles": "O=C(O)CC(NC(=O)COc1ccc(Cl)cc1Cl)C(=O)O", "note": "(stereo not drawn)", "slope": 0.00527}, {"smiles": "O=C1C(=O)N(CCN2CCOCC2)C(c2ccccn2)/C1=C(/O)c1ccccc1", "note": "(stereo not drawn)", "slope": 0.00578}, {"smiles": "C=CCOC(=O)C1=C(C)NC(SCC(=O)N(CC)CC)=C(C#N)C1c1ccco1", "note": "(stereo not drawn)", "slope": 0.00442}, {"smiles": "CN1CCc2c(sc3ncn4nc(-c5ccccc5O)nc4c23)C1", "slope": 0.00542}, {"smiles": "CN(C)c1ccc(-c2nn3c(-c4ccc(Cl)cc4)nnc3s2)cc1", "slope": 0.00702}, {"smiles": "O=c1oc2c3c4c(cc2c(C(F)(F)F)c1CCN1CCOCC1)CCCN4CCC3", "slope": "0.0309 (active)"}, {"smiles": "c1ccc(N2CCN(c3nc(-c4ccccn4)nc4ccccc34)CC2)cc1", "slope": 0.0043}, {"smiles": "Fc1ccc2[nH]c3c(N4CCN(Cc5ccc6c(c5)OCO6)CC4)ncnc3c2c1", "slope": 0.00448}, {"smiles": "COc1ccc(OCC(=O)N2CCN(C(=O)c3cccc4ccccc34)CC2)cc1", "slope": 0.00599}, {"smiles": "C=CCc1cccc(/C=N/c2ncn[nH]2)c1O", "slope": 0.00453}, {"smiles": "COc1cccc2c(=O)c(SC(F)(F)C(F)C(F)(F)F)c(C)[nH]c12", "note": "(stereo not drawn)", "slope": 0.00581}, {"smiles": "C=CCOc1nc2c(c(=O)n(Cc3ccc(Cl)c(Cl)c3)c(=O)n2C)n1C", "slope": 0.00594}, {"smiles": "COCCNc1cc(C)c(C#N)c2nc3ccccc3n12", "slope": 0.00535}, {"smiles": "CC(C)(C)c1cccc(/C=N/O)c1O", "slope": 0.00592}, {"smiles": "O=C(O)C1CSCN1S(=O)(=O)c1cccc2nsnc12", "note": "(stereo not drawn)", "slope": 0.00516}, {"smiles": "CCN=C1SC(C(=O)Nc2ccc(Cl)c(Cl)c2)CC(=O)N1CC", "note": "(stereo not drawn)", "slope": 0.00577}, {"smiles": "CC1CN(c2oc(-c3cccs3)nc2C#N)CC(C)O1", "note": "(stereo not drawn)", "slope": 0.00683}]}, {"tested_on": "not listed separately", "assay": "inhibitors of larval lipid processing in zebrafish, primary screen, whole organism, PED6 fluorescence, gall bladder and intestine (AID 686);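 further: larvae 5 to 7 days old with five fish per well; signal comes from phospholipase A2 cleavage of quenched PED6 carried via bile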", "conditions": "Zebrafish larvae PED6 lipid processing, fluorescence scoring; screened at 20 µM (by protocol)", "summary_of_the_method": "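Incubation: overnight exposure of larvae to compound plus PED6 / Test system: live zebrafish larvae aged 5-7 days, whole organism / Amount: 5 larvae per well / Read-out basis: visual per-well fluorescence inhibition score / Signal: visual fluorescence microscopy scoring of gall bladder, gut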", "values": [{"smiles": "CCN1CCCC1Cn1cnc2c([nH]c3ccc(C)cc32)c1=O", "note": "(stereo not drawn)", "outcome": "inactive"}, {"smiles": "CCOC(=O)CSc1nc(N)c(C#N)c(-c2ccc(OC)cc2)c1C#N", "outcome": "inactive"}, {"smiles": "CCOC(=O)CC1=C(C(=O)OCC)C(c2cc(OC)c(OC)cc2OC)C(C#N)=C(N)O1", "note": "(stereo not drawn)", "outcome": "inactive"}, {"smiles": "CCCOc1ccc(/C(O)=C2/C(=O)C(=O)N(CCN(C)C)C2c2ccncc2)cc1", "note": "(stereo not drawn)", "outcome": "inactive"}, {"smiles": "CN=C1c2c(-c3ccccc3)c3cc(OC)ccc3n2CCN1C", "outcome": "inactive"}, {"smiles": "COCCOC(=O)C1=C(C)NC(SCC(=O)NC(C)(C)C)=C(C#N)C1c1ccco1", "note": "(stereo not drawn)", "outcome": "inactive; toxic"}, {"smiles": "c1ccc(-c2nnc3n2N=C(c2ccc4c(c2)OCO4)CS3)nc1", "outcome": "inactive"}, {"smiles": "C=COC(=O)CSc1nc(-c2cccs2)ccc1C#N", "outcome": "inactive"}, {"smiles": "Cn1c(=O)oc2cc(C(=O)c3ccccc3)ccc21", "outcome": "inactive"}, {"smiles": "CCOc1nc(SCCOc2ccc(C)cc2)nc(N(C)C)n1", "outcome": "inactive"}, {"smiles": "Cc1ccc(CC2CC(=O)N(c3ccc4c(c3)OCCO4)C2=O)cc1", "note": "(stereo not drawn)", "outcome": "inactive"}, {"smiles": "COC(=O)Cn1cc(C(=O)OC)cc(Br)c1=O", "outcome": "inactive"}, {"smiles": "CCN(CC)CCNC(=O)c1c(C)oc2cc(Br)c(OC)cc12", "outcome": "inactive"}, {"smiles": "N=c1c2c(-c3ccccc3)c(-c3ccccc3)n(Cc3ccccc3)c2ncn1CCCn1ccnc1", "outcome": "inactive"}, {"smiles": "Cc1cc(C)nc(N(C#N)S(=O)(=O)c2ccccc2Cl)n1", "outcome": "inactive"}, {"smiles": "CC1(C)Cc2c(sc3nc(SCC#N)n(C4CCCCC4)c(=O)c23)CO1", "outcome": "inactive"}, {"smiles": "CN1CCN(C(=O)CSc2nc(-c3cccs3)ccc2C#N)CC1", "outcome": "inactive"}, {"smiles": "O/N=C1\\CCc2cc(Cl)ccc21", "outcome": "inactive"}, {"smiles": "CC(C)CC(C(=O)O)C(C)CC(=O)Nc1ccn(-c2ccccc2)n1", "note": "(stereo not drawn)", "outcome": "inactive"}, {"smiles": "CCCOc1ccc(N2C(=O)CC(N(CCC)C(=O)CCC(=O)O)C2=O)cc1", "note": "(stereo not drawn)", "outcome": "inactive; toxic"}, {"smiles": "CCCCC(C(=O)O)C(C)CC(=O)Nc1cccc(C(=O)O)c1", "note": "(stereo not drawn)", "outcome": "inactive"}, {"smiles": "CC(C)C1Cc2c(C#N)c(N)n(C)c(=S)c2CO1", "note": "(stereo not drawn)", "outcome": "inactive"}, {"smiles": "O=C(O)CC(NC(=O)COc1ccc(Cl)cc1Cl)C(=O)O", "note": "(stereo not drawn)", "outcome": "inactive"}, {"smiles": "O=C1C(=O)N(CCN2CCOCC2)C(c2ccccn2)/C1=C(/O)c1ccccc1", "note": "(stereo not drawn)", "outcome": "inactive"}, {"smiles": "C=CCOC(=O)C1=C(C)NC(SCC(=O)N(CC)CC)=C(C#N)C1c1ccco1", "note": "(stereo not drawn)", "outcome": "inactive; toxic"}, {"smiles": "CN1CCc2c(sc3ncn4nc(-c5ccccc5O)nc4c23)C1", "outcome": "inactive"}, {"smiles": "CN(C)c1ccc(-c2nn3c(-c4ccc(Cl)cc4)nnc3s2)cc1", "outcome": "inactive"}, {"smiles": "O=c1oc2c3c4c(cc2c(C(F)(F)F)c1CCN1CCOCC1)CCCN4CCC3", "outcome": "inactive"}, {"smiles": "c1ccc(N2CCN(c3nc(-c4ccccn4)nc4ccccc34)CC2)cc1", "outcome": "inactive"}, {"smiles": "Fc1ccc2[nH]c3c(N4CCN(Cc5ccc6c(c5)OCO6)CC4)ncnc3c2c1", "outcome": "inactive; toxic"}, {"smiles": "COc1ccc(OCC(=O)N2CCN(C(=O)c3cccc4ccccc34)CC2)cc1", "outcome": "inactive"}, {"smiles": "C=CCc1cccc(/C=N/c2ncn[nH]2)c1O", "outcome": "inactive"}, {"smiles": "COc1cccc2c(=O)c(SC(F)(F)C(F)C(F)(F)F)c(C)[nH]c12", "note": "(stereo not drawn)", "outcome": "inactive"}, {"smiles": "C=CCOc1nc2c(c(=O)n(Cc3ccc(Cl)c(Cl)c3)c(=O)n2C)n1C", "outcome": "inactive"}, {"smiles": "COCCNc1cc(C)c(C#N)c2nc3ccccc3n12", "outcome": "inactive"}, {"smiles": "CC(C)(C)c1cccc(/C=N/O)c1O", "outcome": "inactive"}, {"smiles": "O=C(O)C1CSCN1S(=O)(=O)c1cccc2nsnc12", "note": "(stereo not drawn)", "outcome": "inactive"}, {"smiles": "CCN=C1SC(C(=O)Nc2ccc(Cl)c(Cl)c2)CC(=O)N1CC", "note": "(stereo not drawn)", "outcome": "inactive"}, {"smiles": "CC1CN(c2oc(-c3cccs3)nc2C#N)CC(C)O1", "note": "(stereo not drawn)", "outcome": "inactive"}]}]}
